From PMC5797669 (Cellular signalling, 2016) come the findings set out here.

One test deals with hY4R point mutants. Kind of test: [^125I]-hPP cell surface binding assay. Set-up: species or system human. The following applies: all point mutants; HEK293; compared to WT (set to 100%). The gist of the method:
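EYFP-fused receptor constructs transiently expressed in HEK293: 7 µg receptor DNA per 6-well by Lipofectamine 2000. Cells re-seeded next day into poly-D-lysine-coated 48-well plates and grown to confluence. Specific [125I]-hPP binding of each mutant expressed relative to wild-type receptor specific binding.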

The target in test [1] is hY4R deletion mutant Δ7.78, C-terminally fused to RLuc8 (human) (UniProt P50391). Kind of test: FRET or BRET. On the technique in general: In BRET a luciferase serves as donor, and the signal depends on an acceptor being close.
Sequence of hY4R deletion mutant Δ7.78, C-terminally fused to RLuc8 (human) (P50391 whole entry, stated change not applied, the tested form may be a part): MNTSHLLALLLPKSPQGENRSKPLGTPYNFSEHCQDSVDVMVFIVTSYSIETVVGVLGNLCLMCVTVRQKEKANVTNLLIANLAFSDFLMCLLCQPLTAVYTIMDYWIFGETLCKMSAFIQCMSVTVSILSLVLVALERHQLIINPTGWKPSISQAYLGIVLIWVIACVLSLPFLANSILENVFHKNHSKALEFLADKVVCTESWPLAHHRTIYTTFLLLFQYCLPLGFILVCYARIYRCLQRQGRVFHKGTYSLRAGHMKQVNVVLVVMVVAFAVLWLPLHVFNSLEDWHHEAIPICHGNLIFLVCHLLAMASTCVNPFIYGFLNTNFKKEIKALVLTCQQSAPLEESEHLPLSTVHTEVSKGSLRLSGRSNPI
The target in test [2] is hY4R deletion mutant Δ7.93, C-terminally fused to RLuc8 (human) (UniProt P50391). The test is described as follows: FRET or BRET.
Sequence of hY4R deletion mutant Δ7.93, C-terminally fused to RLuc8 (human) (P50391 whole entry, stated change not applied, the tested form may be a part): as above
In test [3] the target is hY4R deletion mutant Δ7.97, C-terminally fused to RLuc8 (human) (UniProt P50391). Kind of test: FRET or BRET.
Sequence of hY4R deletion mutant Δ7.97, C-terminally fused to RLuc8 (human) (P50391 whole entry, stated change not applied, the tested form may be a part): as above
Test [4] addresses hY4R point mutant E^7.78/79/81A, C-terminally fused to RLuc8 (human) (UniProt P50391). Kind of test: FRET or BRET.
For test [5], the target named is hY4R point mutant S^7.100/103A, C-terminally fused to RLuc8 (human) (UniProt P50391). The test is described as follows: FRET or BRET.
Sequence of hY4R point mutant S^7.100/103A, C-terminally fused to RLuc8 (human) (P50391 whole entry, change not shown, the tested form may be a part): as the sequence (P50391 whole entry, stated change not applied, the tested form may be a part) above
In test [6] the target is hY4R point mutant S^7.80/86A, C-terminally fused to RLuc8 (human) (UniProt P50391). Kind of test: FRET or BRET.
Sequence of hY4R point mutant S^7.80/86A, C-terminally fused to RLuc8 (human) (P50391 whole entry, change not shown, the tested form may be a part): as the sequence (P50391 whole entry, stated change not applied, the tested form may be a part) above
Test [7] addresses hY4R point mutant S^7.93/96A, C-terminally fused to RLuc8 (human) (UniProt P50391). The test is described as follows: FRET or BRET.
The target of test [8] is hY4R point mutant T^7.87/90A, C-terminally fused to RLuc8 (human) (UniProt P50391). Kind of test: FRET or BRET.
Sequence of hY4R point mutant T^7.87/90A, C-terminally fused to RLuc8 (human) (P50391 whole entry, stated change not applied, the tested form may be a part): as above
Another test deals with hY4R S^7.100/103A (Homo sapiens, UniProt P50391, S369A/S372A). Kind of test: TAMRA-hPP ligand uptake by fluorescence microscopy. It is filed as cell-based. The following applies: HEK293, 100 nM, 60 min, acidic wash pH 3.0, Mean ± S.E.M., n ≥ 4. In short, it runs like this:
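HEK293 cells on slides at 70–80% confluence, transfected (Lipofectamine 2000) with 1 µg receptor plasmid. Next day, starved 30 min at 37 °C in Opti-MEM, optionally with Hoechst33342. […] Intracellular fluorescence quantified per cell, ≥10 cells per experiment.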

The target in test [9] is N-terminally HA-tagged hY4R wild type fused to enhanced yellow fluorescent protein (human, UniProt P50391 1-375). The test is described as follows: radioligand binding.
Sequence of N-terminally HA-tagged hY4R wild type fused to enhanced yellow fluorescent protein (P50391 whole entry, the tested form may be a part): as the sequence (P50391 whole entry, stated change not applied, the tested form may be a part) above

Where no end group is shown, it is not given here.

Sequence of Bovine arrestin-3 N-terminally fused to Venus (P32120 whole entry, the tested form may be a part): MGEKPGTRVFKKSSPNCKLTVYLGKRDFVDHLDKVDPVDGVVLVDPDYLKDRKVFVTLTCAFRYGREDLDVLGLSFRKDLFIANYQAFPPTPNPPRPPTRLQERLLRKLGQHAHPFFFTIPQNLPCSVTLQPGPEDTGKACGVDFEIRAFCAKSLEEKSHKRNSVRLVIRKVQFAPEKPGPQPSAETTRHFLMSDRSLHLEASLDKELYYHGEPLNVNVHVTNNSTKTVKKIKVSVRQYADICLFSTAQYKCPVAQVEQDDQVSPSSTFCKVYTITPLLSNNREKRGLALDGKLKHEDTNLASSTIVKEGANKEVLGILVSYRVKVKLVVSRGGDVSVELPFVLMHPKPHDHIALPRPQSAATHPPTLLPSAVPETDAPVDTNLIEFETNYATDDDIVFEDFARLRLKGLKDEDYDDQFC
Sequence of hY4R point mutant E^7.78/79/81A, C-terminally fused to RLuc8 (human) (P50391 whole entry, change not shown, the tested form may be a part): as the sequence (P50391 whole entry, stated change not applied, the tested form may be a part) above
Sequence of hY4R point mutant S^7.93/96A, C-terminally fused to RLuc8 (human) (P50391 whole entry, change not shown, the tested form may be a part): as the sequence (P50391 whole entry, stated change not applied, the tested form may be a part) above
Sequence of hY4R S^7.100/103A (P50391 whole entry S369A/S372A): as the sequence (P50391 whole entry, stated change not applied, the tested form may be a part) above, with S369A, S372A counted along it

Turning to “[^125I]-hPP: radioligand used in binding experiments”, in the test on hY4R point mutants, the “cell surface expression ([^125I]-hPP binding)” value is given as above 78%.
“Bovine arrestin-3 N-terminally fused to Venus (from UniProt P32120 1-420) (natural protein)”: the arr-3 recruitment, maximum net BRET (% of WT) in test [1] was 1%; in [2] it was 174%; in test [3] it was 186%; in test [4], 25%; in test [5], 95%; in test [6], 33%. In addition, the arr-3 recruitment, maximum net BRET (% of WT) in test [7] is 49%; in [8] it was 51%.
Regarding “TAMRA-hPP: hPP-derivative that was N-terminally modified with a TAMRA fluorophore”, in the test with hY4R S^7.100/103A, the “TAMRA-hPP uptake (intracellular fluorescence)” value is recorded as 78 ± 11%.
Regarding APLEPVYPGDNATPEQMAQYAADLRRYINMLTRPRY-NH2 (peptide, UniProt P01298 30-65, looked up, also: 125I label (position not given here)) [[^125I]-labelled human pancreatic polypeptide], the “specific binding (% of WT)” value in test [9] came to 100%.
